Substitutions are numbered along the chain they refer to.
Experiments:
Assay type in all cases: cell-based
TREK-1 L304C = target: T1, TREK-1 L304C (Homo sapiens, UniProt O95069, L304C); assay: Cysteine-modification protection: MTS-TBAO modification of TREK-1 L304C; conditions: 10 μM MTS-TBAO; BL-1249 50 μM, ML335 50 μM, 2-APB 1 mM; result in words
T1 sequence (O95069 1-426 L304C): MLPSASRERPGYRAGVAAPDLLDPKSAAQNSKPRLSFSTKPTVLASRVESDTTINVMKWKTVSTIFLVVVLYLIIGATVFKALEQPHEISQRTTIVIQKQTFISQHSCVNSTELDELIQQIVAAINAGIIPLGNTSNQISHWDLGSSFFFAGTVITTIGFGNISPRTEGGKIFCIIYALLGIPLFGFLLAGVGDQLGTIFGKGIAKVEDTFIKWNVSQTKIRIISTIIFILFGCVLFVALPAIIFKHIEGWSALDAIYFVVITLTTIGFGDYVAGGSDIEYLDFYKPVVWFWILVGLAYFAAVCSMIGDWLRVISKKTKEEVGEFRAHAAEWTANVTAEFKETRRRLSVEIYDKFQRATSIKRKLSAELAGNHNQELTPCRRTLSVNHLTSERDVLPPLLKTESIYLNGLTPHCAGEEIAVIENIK

CNG channels = assay: BL-1249 on CNG channels; conditions: result in words
TREK-1 = target: T2, TREK-1 (Homo sapiens, UniProt O95069); assay: TREK-1 channel currents in inside-out patches; conditions: inside-out patches; result in words
T2 sequence (O95069 1-426): T1 sequence (O95069 1-426 L304C) with C304L
Outline: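 TREK-1 currents were recorded in inside-out patches from Xenopus oocytes and evoked by voltage ramps. Currents were read at +40 mV. Concentration-response curves were obtained with and without 5 μM THexA (tetrahexylammonium). THexA inhibition of basal current was quantified separately. n ≥ 8.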

TREK-2 = target: T3, TREK-2 (Homo sapiens, UniProt P57789); assay: TREK-2 channel currents, BL-1249 dose-response ± TEA or THexA; conditions: extended screening; result in words
T3 sequence (P57789 1-538): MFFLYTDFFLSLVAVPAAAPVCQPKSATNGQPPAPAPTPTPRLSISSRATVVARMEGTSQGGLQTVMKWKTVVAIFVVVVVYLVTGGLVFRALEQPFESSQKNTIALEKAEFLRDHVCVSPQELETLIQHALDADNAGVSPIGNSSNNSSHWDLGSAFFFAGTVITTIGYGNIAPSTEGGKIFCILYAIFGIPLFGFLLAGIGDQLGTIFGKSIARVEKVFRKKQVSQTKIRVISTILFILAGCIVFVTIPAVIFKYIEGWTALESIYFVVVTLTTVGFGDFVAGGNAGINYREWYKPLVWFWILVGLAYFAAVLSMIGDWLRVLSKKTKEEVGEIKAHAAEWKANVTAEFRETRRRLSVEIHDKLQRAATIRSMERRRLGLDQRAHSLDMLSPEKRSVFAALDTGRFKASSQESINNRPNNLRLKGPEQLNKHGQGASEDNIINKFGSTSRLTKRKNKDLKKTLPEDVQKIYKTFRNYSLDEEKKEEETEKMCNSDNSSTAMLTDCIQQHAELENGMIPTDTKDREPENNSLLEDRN
Outline: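 TREK-2 concentration-response curves for test compound were run with and without intracellular blocker: 100 mM TEA (n ≥ 12) or 5 μM THexA (n ≥ 13). Inhibition of basal current by each blocker was also quantified.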

TALK-1 = target: T4, TALK-1 (Homo sapiens, UniProt Q96T55); assay: Extended screening of K2P channels with BL-1249: TALK-1; conditions: result in words
T4 sequence (Q96T55 1-309): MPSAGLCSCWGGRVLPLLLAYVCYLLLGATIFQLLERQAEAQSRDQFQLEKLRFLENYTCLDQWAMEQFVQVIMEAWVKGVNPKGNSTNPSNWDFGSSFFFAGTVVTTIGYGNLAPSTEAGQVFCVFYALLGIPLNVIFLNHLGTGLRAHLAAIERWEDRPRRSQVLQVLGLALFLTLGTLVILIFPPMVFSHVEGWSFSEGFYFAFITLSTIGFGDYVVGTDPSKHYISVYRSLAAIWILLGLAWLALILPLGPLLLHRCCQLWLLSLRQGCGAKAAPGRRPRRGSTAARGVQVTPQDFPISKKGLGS

Kv3.1 = target: T5, Kv3.1 (Homo sapiens, UniProt P48547); assay: BL-1249 on helix bundle-crossing gated channel Kv3.1; conditions: result in words
T5 sequence (P48547 1-511): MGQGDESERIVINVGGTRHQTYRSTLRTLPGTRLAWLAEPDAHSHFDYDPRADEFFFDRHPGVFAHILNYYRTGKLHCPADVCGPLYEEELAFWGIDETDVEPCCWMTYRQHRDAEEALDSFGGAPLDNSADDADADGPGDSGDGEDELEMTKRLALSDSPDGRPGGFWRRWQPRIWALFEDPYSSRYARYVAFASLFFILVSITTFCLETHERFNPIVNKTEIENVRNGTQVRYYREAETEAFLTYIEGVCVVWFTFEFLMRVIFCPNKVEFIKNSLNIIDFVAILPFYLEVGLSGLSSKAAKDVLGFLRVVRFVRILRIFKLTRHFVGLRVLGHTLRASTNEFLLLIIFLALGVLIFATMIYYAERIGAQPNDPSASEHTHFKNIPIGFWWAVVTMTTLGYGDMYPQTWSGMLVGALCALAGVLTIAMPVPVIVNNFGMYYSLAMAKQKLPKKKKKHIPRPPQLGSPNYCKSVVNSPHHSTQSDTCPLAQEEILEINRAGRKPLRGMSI

Question: Which “time course of irreversible pore blockade by MTS-TBAO” value (TREK-1 L304C) does the source give for c1ccc(-c2nn[nH]n2)c(Nc2cccc3c2CCCC3)c1 [BL-1249] here?
Answer: The value was “markedly slowed”.

Question: And the “activation of CNG channels” value (CNG channels)?
Answer: Its value is “not activated”.

Question: And the “opening / activation of TREK-1 channels” value (TREK-1)?
Answer: Its value is “equal efficiency in opening”.

Question: And the “activation of TREK-2” value (TREK-2)?
Answer: Its value is “potent activation”.

Question: What about the “activation of TALK-1” value (TALK-1) of the same compound?
Answer: Its value is “potent activation”.

Question: What about the “activation of Kv3.1” value (Kv3.1) of the same compound?
Answer: Its value is “not activated”.
